Assay results from ChEMBL document CHEMBL4689842, “EUbOPEN Chemogenomics Library wave 1” (2021).

Tested on: Fibroblast
Test: Multiplex assay against human fibroblast
Format: toxicity, cell-based
Method in brief: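 With compound added, live cells were imaged on a CQ1 microscope at 37°C and 5% CO2; staining with Hoechst33342, BioTracker Green Microtubule Cytoskeleton Dye, MitoTracker Red and Annexin V Alexa Fluor 680 had been done at seeding. The CellPathfinder machine-learning gating scheme split cells into Hoechst high-intensity objects or normal cells, normal cells into healthy, pyknosed or fragmented nuclei, and pyknosed cells into mitotic or apoptotic. The tubulin, mitochondrial-mass and membrane-permeability phenotypes are per cents of healthy-nucleus cells.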

[1] = 12 h, 1 µM, compound concentration 1 uM, replicate 1
[2] = 12 h, 1 µM, compound concentration 1 uM, replicate 2
[3] = 12 h, 10 µM, compound concentration 10 uM, replicate 1
[4] = 12 h, 10 µM, compound concentration 10 uM, replicate 2
[5] = 24 h, 1 µM, compound concentration 1 uM, replicate 1
[6] = 24 h, 1 µM, compound concentration 1 uM, replicate 2
[7] = 24 h, 10 µM, compound concentration 10 uM, replicate 1
[8] = 24 h, 10 µM, compound concentration 10 uM, replicate 2
[9] = 48 h, 1 µM, compound concentration 1 uM, replicate 1
[10] = 48 h, 1 µM, compound concentration 1 uM, replicate 2
[11] = 48 h, 10 µM, compound concentration 10 uM, replicate 1
[12] = 48 h, 10 µM, compound concentration 10 uM, replicate 2

OC1(c2ccc(Cl)cc2)CCN(Cc2c[nH]c3ccccc23)CC1
Population Apoptotic (%) [1]: 58%
Population Fragmented Nuclei (%) [1]: 26%
Population Healthy Nuclei (%) [1]: 41%
Population Hoechst High Intensity Objects (%) [1]: 11%
Population Membrane Permeable-Phenotype (%) [1]: 22%
Population Mitochondria Different-Phenotype (%) [1]: 6%
Population Mitotic Cells (%) [1]: 41%
Population Normal (%) [1]: 88%
Population Pyknosed Nuclei (%) [1]: 32%
Population Tubulin-Different-Phenotype (%) [1]: 33%
Total Cell Count [1]: 169
Population Apoptotic (%) [2]: 0%
Population Fragmented Nuclei (%) [2]: 13%
Population Healthy Nuclei (%) [2]: 77%
Population Hoechst High Intensity Objects (%) [2]: 10%
Population Membrane Permeable-Phenotype (%) [2]: 3%
Population Mitochondria Different-Phenotype (%) [2]: 13%
Population Mitotic Cells (%) [2]: 100%
Population Normal (%) [2]: 89%
Population Pyknosed Nuclei (%) [2]: 9%
Population Tubulin-Different-Phenotype (%) [2]: 9%
Total Cell Count [2]: 78
Population Apoptotic (%) [3]: 63%
Population Fragmented Nuclei (%) [3]: 37%
Population Healthy Nuclei (%) [3]: 38%
Population Hoechst High Intensity Objects (%) [3]: 30%
Population Membrane Permeable-Phenotype (%) [3]: 13%
Population Mitochondria Different-Phenotype (%) [3]: 34%
Population Mitotic Cells (%) [3]: 36%
Population Normal (%) [3]: 69%
Population Pyknosed Nuclei (%) [3]: 23%
Population Tubulin-Different-Phenotype (%) [3]: 90%
Total Cell Count [3]: 246
Population Apoptotic (%) [4]: 42%
Population Fragmented Nuclei (%) [4]: 13%
Population Hoechst High Intensity Objects (%) [4]: 3%
Population Membrane Permeable-Phenotype (%) [4]: 4%
Population Mitochondria Different-Phenotype (%) [4]: 95%
Population Mitotic Cells (%) [4]: 57%
Population Normal (%) [4]: 96%
Population Pyknosed Nuclei (%) [4]: 47%
Population Tubulin-Different-Phenotype (%) [4]: 60%
Total Cell Count [4]: 74
Population Apoptotic (%) [5]: 52%
Population Fragmented Nuclei (%) [5]: 29%
Population Healthy Nuclei (%) [5]: 47%
Population Hoechst High Intensity Objects (%) [5]: 14%
Population Membrane Permeable-Phenotype (%) [5]: 25%
Population Mitochondria Different-Phenotype (%) [5]: 10%
Population Mitotic Cells (%) [5]: 47%
Population Normal (%) [5]: 85%
Population Pyknosed Nuclei (%) [5]: 22%
Population Tubulin-Different-Phenotype (%) [5]: 42%
Total Cell Count [5]: 174
Population Apoptotic (%) [6]: 20%
Population Fragmented Nuclei (%) [6]: 5%
Population Healthy Nuclei (%) [6]: 88%
Population Hoechst High Intensity Objects (%) [6]: 8%
Population Membrane Permeable-Phenotype (%) [6]: 4%
Population Mitochondria Different-Phenotype (%) [6]: 13%
Population Mitotic Cells (%) [6]: 80%
Population Normal (%) [6]: 91%
Population Pyknosed Nuclei (%) [6]: 6%
Population Tubulin-Different-Phenotype (%) [6]: 8%
Total Cell Count [6]: 77
Population Apoptotic (%) [7]: 64%
Population Fragmented Nuclei (%) [7]: 24%
Population Healthy Nuclei (%) [7]: 50%
Population Hoechst High Intensity Objects (%) [7]: 43%
Population Membrane Permeable-Phenotype (%) [7]: 20%
Population Mitochondria Different-Phenotype (%) [7]: 51%
Population Mitotic Cells (%) [7]: 35%
Population Normal (%) [7]: 56%
Population Pyknosed Nuclei (%) [7]: 24%
Population Tubulin-Different-Phenotype (%) [7]: 75%
Total Cell Count [7]: 224
Population Apoptotic (%) [8]: 66%
Population Fragmented Nuclei (%) [8]: 21%
Population Healthy Nuclei (%) [8]: 27%
Population Hoechst High Intensity Objects (%) [8]: 5%
Population Membrane Permeable-Phenotype (%) [8]: 5%
Population Mitochondria Different-Phenotype (%) [8]: 94%
Population Mitotic Cells (%) [8]: 33%
Population Normal (%) [8]: 94%
Population Pyknosed Nuclei (%) [8]: 51%
Population Tubulin-Different-Phenotype (%) [8]: 52%
Total Cell Count [8]: 85
Population Apoptotic (%) [9]: 82%
Population Fragmented Nuclei (%) [9]: 33%
Population Healthy Nuclei (%) [9]: 26%
Population Hoechst High Intensity Objects (%) [9]: 0%
Population Membrane Permeable-Phenotype (%) [9]: 54%
Population Mitochondria Different-Phenotype (%) [9]: 0%
Population Mitotic Cells (%) [9]: 17%
Population Normal (%) [9]: 100%
Population Pyknosed Nuclei (%) [9]: 40%
Population Tubulin-Different-Phenotype (%) [9]: 90%
Total Cell Count [9]: 42
Population Apoptotic (%) [10]: 50%
Population Fragmented Nuclei (%) [10]: 43%
Population Healthy Nuclei (%) [10]: 54%
Population Hoechst High Intensity Objects (%) [10]: 14%
Population Membrane Permeable-Phenotype (%) [10]: 5%
Population Mitochondria Different-Phenotype (%) [10]: 1%
Population Mitotic Cells (%) [10]: 50%
Population Normal (%) [10]: 85%
Population Pyknosed Nuclei (%) [10]: 1%
Population Tubulin-Different-Phenotype (%) [10]: 46%
Total Cell Count [10]: 119
Population Fragmented Nuclei (%) [11]: 36%
Population Healthy Nuclei (%) [11]: 26%
Population Hoechst High Intensity Objects (%) [11]: 40%
Population Membrane Permeable-Phenotype (%) [11]: 16%
Population Mitochondria Different-Phenotype (%) [11]: 56%
Population Normal (%) [11]: 59%
Population Pyknosed Nuclei (%) [11]: 37%
Population Tubulin-Different-Phenotype (%) [11]: 70%
Total Cell Count [11]: 191
Population Apoptotic (%) [12]: 90%
Population Fragmented Nuclei (%) [12]: 39%
Population Healthy Nuclei (%) [12]: 24%
Population Hoechst High Intensity Objects (%) [12]: 30%
Population Membrane Permeable-Phenotype (%) [12]: 17%
Population Mitochondria Different-Phenotype (%) [12]: 47%
Population Mitotic Cells (%) [12]: 9%
Population Normal (%) [12]: 69%
Population Pyknosed Nuclei (%) [12]: 35%
Population Tubulin-Different-Phenotype (%) [12]: 52%
Total Cell Count [12]: 133
